High-throughput results as filed in PubChem.
The list is not random: actives were taken first. Their share in the collection is about 4.4%.
Calb FLC – C. albicans growth inhibition with fluconazole, primary screen, CaCi-2 strain, Alamar Blue fluorescence; C. albicans CaCi-2 (fluconazole-resistant clinical isolate) + fluconazole, 48 h; growth inhibition, % (concentration not given with the values); 0.57% of 300,000 active; AID 1979, 2009;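 active = growth inhibition above about 58% in most replicates, limit read from the data, passing the limit was not always enough; inconclusive = exactly half the replicates above a set limit; inactive = most replicates below a set limit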;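 also: all wells also contain fluconazole at 8 µg/ml as a sub-toxic cotreatment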
HSF1 activator – HSF-1 activators, primary screen, NIH3T3-HGL cells, MG132 stress, luminescence, single point; NIH3T3-HGL HSF-1 luciferase reporter, 8 h; 100% = twice DMSO control signal; activation, % at 9 µM; 1.7% of 300,000 active; AID 504408, 2011;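 active = mean replicate activation of at least 50% with a set share of replicates each reaching 50%; inconclusive = only one of those two conditions met; inactive = mean below 50% and too few replicates reaching it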
HSF1 inhib – HSF1 inhibitors in luciferase reporter cells, primary screen, cell-based, NIH3T3, luminescence | AID 2098, 2009 | NIH3T3-HGL HSE-luciferase, MG132-induced, luminescence 8 h; hits give low values | activity change, negative = inhibition, % at 7.5 µM (by protocol) | 0.77% of 300,000 active;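 active = more than half of replicate wells show activity change below -50%, luminescence cut by over half; inconclusive = some wells, but at most half, below -50%; inactive = no replicate well below -50%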;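 also: luciferase reports HSF-1 transcriptional activity via heat shock element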
T cruzi inh – inhibitors of intracellular T. cruzi growth, primary screen, luminescence, NIH3T3 host cells; T. cruzi beta-gal in NIH3T3, 90 h; inhibition, % (test concentration not listed); 1.4% of 300,000 active; AID 1885, 2009;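 active = mean inhibition across valid replicates above about 55%, limit read from the data; inconclusive = mean below that limit but half or more replicates reach it; inactive = mean below it, under half of replicates reach it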;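 also: signal also drops with host cell toxicity which is not excluded here; higher percent means less beta-gal luminescence so fewer parasites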
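System: NIH/3T3 fibroblasts plus reporter T. cruzi. Medium: DMEM plus 2% FBS. Probe or stimulus: 5000 reporter trypomastigotes per well. Compound: single 50 nL compound addition per well in DMSO. Incubation: co-culture of at least 90 h after 3 h attachment. Detection: GalScreen β-gal luminescence, detergent lysis, 60 min. Evaluation: parasite load inhibition, %.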
HIF activator – HIF pathway transcriptional activators, primary screen, cell-based, U2OS HRE-luciferase, luminescence; U2OS HRE-luciferase reporter; normalized: DMSO 0%, desferrioxamine 100%; activation, % at 7.5 µM (by protocol); 0.32% of 300,000 active; AID 1910, 2009;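 active = mean activation of at least 10% of the iron chelator positive control signal, with at least half of replicates also reaching 10%; inconclusive = mean and replicate majority disagree about reaching 10%; inactive = mean and most replicates under 10%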
Large screens that a line does not name were inactive.

CCOC(=O)c1c(C)[nH]c(C(=O)OCC(=O)Nc2sccc2C(N)=O)c1C	HSF1 inhib -75
COCCCn1c(SCC(=O)NNC(=O)c2cccc(O)c2)nnc1-c1ccncc1	none
C=CCSc1nnc(CNS(=O)(=O)c2ccc(C)cc2)n1C	none
CC1CC(C)CN(C(=O)c2ccc3c(c2)N(Cc2ccccc2)CCS3)C1 (stereo not given)	HSF1 activator 64
O=C(NCCCCc1ccccc1)C1CC(c2cc(C(F)(F)F)cc(C(F)(F)F)c2)=NO1 (stereo not given)	none
CCCCN1CC[C@H]2C=CC[C@@H](C(=O)Nc3ccc(Cl)c(C(F)(F)F)c3)[C@H]2C1=O	Calb FLC 109
COc1ccccc1NC(=O)c1ccc(S(=O)(=O)N2CCCC(C)C2)cc1 (stereo not given)	none
CN1CCN(Cc2cccc(Oc3ccc(Cl)cc3)c2)CC1	T cruzi inh 74.6 (no result: HSF1 activator, HSF1 inhib)
CCOc1cccc(/C=N/NC(=S)Nc2ccccc2[N+](=O)[O-])c1O	HSF1 inhib -79.0
COc1ccc(N(CC(=O)Nc2cc(Cl)ccc2C)S(=O)(=O)c2c(C)n[nH]c2C)cc1	none
O=C(O)c1cnc(-c2ccccc2)nc1Sc1ccc(Cl)cc1	Calb FLC 99
CCc1sc(C(=O)NC2CCN(C)CC2)cc1Br	T cruzi inh 62
O=Cc1ccc(C(=O)OCC(=O)Nc2ccc(F)cc2F)cc1	none
Cc1[nH]n(C(N)=S)c(=O)c1N=Nc1ccc(S(=O)(=O)N2CCCCCC2)cc1	Calb FLC 104
CN1CCc2c(sc3nc(SCC(N)=O)n(-c4ccc(Cl)cc4)c(=O)c23)C1	Calb FLC 101
O=C(Nc1ncc(Cc2ccccc2)s1)c1cccs1	HSF1 activator 55
c1ccc(CCN2CCN(c3ncnc4c3cnn4-c3ccccc3)CC2)cc1	T cruzi inh 64
CCOC(=O)c1c(C)[nH]c(C(=O)COC(=O)C2=NNC(=O)CC2)c1C	HSF1 inhib -78
O=C(N/N=C(\c1ccccc1)c1cccnc1)c1cccc(F)c1	HSF1 activator 126.9, HIF activator 89.4
CCN(CC(=O)NCc1cccs1)C(=O)c1ccc([N+](=O)[O-])o1	T cruzi inh 63
CCc1nc2c(s1)CCc1onc(-c3ccc(Cl)cc3)c1-2	none
Cc1cc(Br)c(Cl)cc1NC(=O)CN1C(=O)C2C3CC(c4ccccc4)C(C3)C2C1=O (stereo not given)	T cruzi inh 56
Cc1ccc(Nc2nc(-c3cccnc3)cs2)cc1C	none
O=c1cc(-c2ccccc2)[nH]c2ccccc12	none
CCCNC(=O)COC(=O)c1[nH]c(C)c(C(=O)OCC)c1C	none
CC1SCC(=O)N(CC(=O)Nc2ccc3c(c2)OCO3)C1=O (stereo not given)	none
COc1ccc(CCNC(=O)c2ccc3c(c2)OCCO3)cc1	none
O=C(Cn1cnc2c(nnn2Cc2ccccc2)c1=O)NCc1ccccc1Cl	none
O=[N+]([O-])c1ccccc1NCCNS(=O)(=O)c1ccc(Cl)cc1	none
CCOC(=O)N1CCN(c2cc(N3CCOCC3)c(F)cc2[N+](=O)[O-])CC1	none
CC1(CCc2ccccc2)NC(=O)N(CC(=O)N2CCCCCC2)C1=O (stereo not given)	none
CCC1Nc2ncnc(N3CCN(c4ccccc4)CC3)c2N(Cc2ccc(OC)cc2)C1=O (stereo not given)	none
O=C(NNC(=S)NC(=O)c1ccccc1)c1ccc([N+](=O)[O-])cc1	Calb FLC 84
O=C(NC1CC1)c1ccc2c(Cl)c3c(nc2c1)CCCC3	none
O=c1c2cc(N3CCOCC3)ccc2[nH]c(=S)n1Cc1ccccc1Cl	none
Cc1ccc(-c2nn(-c3ccc(F)cc3)cc2C(=O)NC2CCC(O)CC2)cc1 (stereo not given)	none
CCn1c(=O)c(C(=O)NCc2ccccc2)c(O)c2ccccc21	none
NS(=O)(=O)c1ccc(CCNC(=O)c2ccncc2)cc1	none
COc1ccc(/C=N/NC(=O)c2ccccc2O)cc1Cn1cc([N+](=O)[O-])cn1	none
CN(C)CCCN(C(=O)COc1ccc(Cl)cc1)c1nc2c(F)cccc2s1	T cruzi inh 80
Cc1ccc(NC(=O)CSc2cccc[n+]2[O-])c([N+](=O)[O-])c1	none
CC1CCCN(c2ncnc3c2cnn3-c2ccc(Cl)cc2)C1 (stereo not given)	HSF1 inhib -90
O=C(NCc1ccccc1)c1onc(CSc2ccc(F)c(F)c2)c1C(=O)NCc1ccccc1	none
COc1ccc(N(C)C(=O)c2oc(=O)c3ccccc3c2-c2ccccc2)c(OC)c1	HSF1 inhib -79
COc1cnn(-c2cc(Oc3ccc(C)cc3)ncn2)c(=O)c1Cl	HSF1 activator 95
O=c1c2c3c(sc2[nH]c(=S)n1Cc1ccco1)CCC3	HSF1 activator 94
CC1CCN(C(=O)c2ccc3c(Cl)c4c(nc3c2)CCCC4)CC1	HSF1 activator 302
O=[N+]([O-])c1ccc(CSC2=NCCS2)cc1	none
CC(C)Sc1nc2ccccc2[nH]1	none
CCn1c(=O)c(C(=O)Nc2ncccc2O)c(O)c2ccccc21	none
N#Cc1cnn(-c2nc(SCc3ccccc3)nc3sc4c(c23)CCCC4)c1N	T cruzi inh 59.6
O=C(Nc1cccc(Cl)c1)N1CCOCC1	HSF1 inhib -54.9
CCOC(=O)C(C(=O)OCC)c1cc(Br)c2noc3c2c1C(=O)c1ccccc1-3	HSF1 activator 52, T cruzi inh 65
CCC(Oc1ccccc1)C(=O)Nc1cc(Cl)ccc1-n1cncn1 (stereo not given)	none
COc1ccc(C(=O)NN2CC(O)=C(c3nc4ccccc4n3C)C2=N)cc1OC	none
O=C(/C=C/Nc1ccc(F)cc1)c1cccs1	HSF1 activator 64.9
CCN(CC)c1ccc(/C=C2\SC(=O)N(C(C)C)C2=O)o1	HSF1 activator 295, T cruzi inh 56
Cc1ccc2[nH]cc(/C=C/c3cc[n+](C)cc3)c2c1	T cruzi inh 59
CCc1ccccc1NC(=O)COc1ccc2c(=O)c(Oc3cc(C)ccc3C)coc2c1	HSF1 activator 71
COCCOc1ccc(C(F)(F)F)cc1NC(=O)CN1C(=O)NC(C)(c2ccc3c(c2)OCO3)C1=O (stereo not given)	none
O=C(CCCc1ccccc1)c1ccc2c(c1)OCCO2	HSF1 inhib -89
O=C(Nc1ccc(OCC(F)(F)C(F)F)c(C(F)(F)F)c1)c1ccccc1	none
